High-throughput results: PubChem, several laboratories
Compounds with a hit are over-represented: about 3.5% of the library has one in this group of screens.
Yeast growth inh: growth inhibitors of yeast BB579 in restrictive medium, primary screen, yeast lifespan-shortening project, S. cerevisiae. 0.51% of 140,000 active. inhibition, % at 10 µM. OD615, 48 h;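 active = inhibition above a set limit, 3 SD over the mean compound inhibition, cut at about 44% in these data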
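System: Saccharomyces cerevisiae DeaD strain BB579, replicative lifespan model yeast | Buffer or medium: Restrictive glucose-based CSMM-D medium | Times: 4 h preincubation and 48 h exposure at 30 °C | Detection: OD615 turbidity measurement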
Yeast life ext: compounds extending yeast replicative lifespan, primary screen, S. cerevisiae, OD615. S. cerevisiae growth with nicotinamide; deaD strain in restrictive glucose medium. inhibition of the nicotinamide effect, % at 10 µM. AID 775, 2007. 0.68% of 130,000 active;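 active = inhibition above a set limit, placed 3 SD over the median of all compounds, cut at about 26% in these data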;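 note: 0% = nicotinamide-treated wells and 100% = cells grown without nicotinamide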
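Assay system: engineered S. cerevisiae DeaD replicative-lifespan strain, galactose-grown log-phase cells; medium: restrictive CSMM-D dextrose medium; also added: nicotinamide, 1.5 mM, co-present with compound; schedule: 48 h compound exposure at 30 °C, humidified; detection: absorbance at 615 nm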
bCat nuc transl: modulators of beta-catenin nuclear translocation, primary screen, imaging, HeLa cells, immunofluorescence, high-content | nuclear translocation activity, % at 5 µM | 0.3% of 190,000 active | AID 1665, 2009;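 active = nuclear translocation activity above 50% at 5 µM, with a well cell count of 50 or more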;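 note: per-cell ratio of nuclear to cytoplasmic median beta-catenin stain intensity; plate controls were DMSO negative control for no effect and GSK-3 inhibitor IX positive control for full effect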
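Test system: human HeLa cells, endogenous beta-catenin. Times: 24 h compound exposure, 37°C. Measured by: beta-catenin immunofluorescence imaging with DAPI.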
HMGR II inh: inhibitors of E. faecalis class II HMGR, primary screen, biochemical, Enterococcus faecalis | 0.41% of 190,000 active | HMG-CoA reductase (Enterococcus faecalis, mvaE) | purified E. faecalis HMGR, NADPH absorbance 340 nm kinetic | inhibition, % at 10 µM;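 active = inhibition above a set limit, the median over all tested compounds plus 3 SD, cut at about 9.5% in these data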;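 note: enzyme runs in reverse so mevalonate oxidation gives rising NADPH absorbance; 0% = complete reaction with DMSO and 100% = background rate lacking mevalonate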
MT stabilize HCS: microtubule stabilizers in HeLa cells, primary screen, imaging, high-content imaging; HeLa tubulin immunostaining HCS, 24 h; share of cells brighter than vehicle mean+2SD; % tubulin-high responders, % at 10 µM; 0.83% of 200,000 active; AID 2205, 2009;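 active = plate Z-score above 3 for both tubulin-high and condensed-nucleus cell shares, with cell loss under 80%, at 10 µM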;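 note: anti alpha tubulin signal scored within the nucleus-defined area of each cell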
RAM network inh: inhibitors of the yeast RAM network, primary screen, dse1pr::URA3 reporter, 5-FOA selection; S. cerevisiae dse1pr::URA3 reporter, 5-FOA growth OD615, 2 d; analog-sensitive cbk1-as2 kinase mutant strain; 1.8% of 190,000 active; AID 868, 2007; inhibition, % at 50 µM;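 active = inhibition above a set limit, 3 SD over mean compound inhibition, cut at about 8.4% in these data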;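 note: 0% = DMSO-only wells with no growth and 100% = 10 µM 1-NA-PP1 full growth; inhibition rescues growth on 5-FOA so higher OD means more RAM inhibition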
RAM efflux-def: 5-FOA growth of efflux-deficient control yeast, dose response, counter-screen for RAM network inhibitor project, S. cerevisiae, OD615 | S. cerevisiae efflux-deficient reporter strain, 5-FOA growth OD615, 2 days | max inhibition, % | AID 1305, 2008 | shares compounds with RAM network inh | 1,200 tested, under 10 active; call rule not given here;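 note: plate controls were vehicle for no effect and reference inhibitor for full effect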
* hit, by the source's call; x = not tested or not shown.

SMILES | Yeast growth inh | Yeast life ext | bCat nuc transl | HMGR II inh | MT stabilize HCS | RAM network inh | RAM efflux-def
CCOC(=O)c1cnc(SC)nc1Oc1cccc(NC(=O)c2ccc(C)cc2)c1 | -51.6 | 4.7 | 2.1 | -0.2 | 0.9 | 18.3* | 4.8
Cc1ccc(CSc2nnc(-c3ccc4c(c3)OCO4)o2)cc1 | -27.5 | -4.8 | 0.8 | -7.7 | 0.9 | 14.9* | 1.8
Cc1ccc(CSc2ncnc3c2cnn3-c2ccccc2)cc1 | -28.3 | 1.7 | -1.7 | 1.1 | 2.3 | 6.6 | x
CCOC(=O)COc1cccc2c(=O)n(CC(=O)NCCc3ccccc3)ccc12 | -11.8 | 5.7 | 0.1 | -5.5 | 2.8 | 0.8 | x
COc1ccc(C2=NN(C(C#N)c3ccc(OC)cc3)C(c3ccccc3)C2)cc1 (stereo not drawn) | -18.3 | 0.2 | -0.5 | -2.3 | 14.8 | 14.2* | 1.9
CCC(=O)Oc1c(S(=O)(=O)c2ccc(C)cc2)c(C)nn1C(C)(C)C | -28.6 | 0.5 | 0.7 | 5.4 | 5.8 | 1.5 | x
Cc1ccc(CSc2nc3ccccc3c(=O)n2Cc2ccco2)cc1 | -27.2 | x | 1.5 | -2.5 | 2.9 | 14.2* | 4.4
O=C(NCC1CCCN(Cc2ccc3nonc3c2)C1)c1cccc(C(F)(F)F)c1 (stereo not drawn) | x | x | 1.3 | 0.6 | 3.0 | 4.2 | x
CC(C)Oc1ccc(C(=O)NC(Cc2c[nH]c3ccccc23)C(=O)NN)cc1 (stereo not drawn) | x | x | -0.6 | x | x | x | x
Cc1ccc(S(=O)(=O)c2nc(Nc3ccccc3)sc2Cl)cc1 | -29.4 | -7.3 | 0.8 | -8.8 | 3.6 | 13.1* | 2.2
